Reference: ChEMBL document CHEMBL1157843, “Synthesis and anticonvulsant activity of a new 6-alkoxy-[1,2,4]triazolo[4,3-b]pyridazine” (Eur J Med Chem, 2010)
Activity calls are given as the source filed them. The calls are words filed in the database; no cut-off is given here.

Columns and labels:
[1] = tested on: Mus musculus; assay: Anticonvulsant in mouse assessed as protection against maximum electric stimulus-induced seizures at 100 mg/kg, ip after 4 hrs; type: functional, organism-based; design: dose 100 mg/kg
Outline: (§1)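 Phase-I qualitative MES screen following NIH ADD protocol. KunMing mice (18–25 g), three per dose, test agent in polyethylene glycol-400 i.p. at 30, 100 or 300 mg/kg. Protection assessed 0.5 h and 4 h after dosing; scored as animals protected/animals tested.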

[2] = tested on: Mus musculus; assay: Anticonvulsant in ip dosed mouse assessed as protection against maximum electric stimulus-induced seizures; type: functional
Outline: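 Phase-II quantitation in KunMing mice (18–25 g), vehicle polyethylene glycol-400. Groups of 10 received a range of i.p. doses until at least three points fell within 10–90% MES protection or minimal rotarod neurotoxicity. ED50, TD50 and 95% confidence intervals computed from regression by an NINDS program. PI = TD50/ED50.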

[3] = tested on: Mus musculus; assay: Neurotoxicity against mouse at 100 mg/kg, ip after 4 hrs by rotarod ataxia test; type: toxicity, organism-based; design: dose 100 mg/kg, route intraperitoneal; settings: in vivo
Outline: (§2)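 Phase-I rotarod ataxia screen per NIH ADD protocol. KunMing mice (18–25 g), three per dose, test agent in polyethylene glycol-400 i.p. at 30, 100 or 300 mg/kg. Neurological deficit read 30 min and 4 h after dosing; scored as animals showing toxicity/animals tested.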

[4] = tested on: Mus musculus; assay: Neurotoxicity against mouse at 100 mg/kg, ip after 0.5 hrs by rotarod ataxia test; type: toxicity, organism-based; design: dose 100 mg/kg, route intraperitoneal; settings: in vivo; outline: as §2
[5] = tested on: Mus musculus; assay: Neurotoxicity against mouse at 30 mg/kg, ip after 0.5 hrs by rotarod ataxia test; type: toxicity, organism-based; design: dose 30 mg/kg, route intraperitoneal; settings: in vivo; outline: as §2
[6] = tested on: Mus musculus; assay: Protective index, ratio of TD50 for ip dosed mouse to ED50 for maximum electric stimulus-induced seizure in ip dosed mouse; type: functional
[7] = tested on: Mus musculus; assay: Neurotoxicity against mouse at 30 mg/kg, ip after 4 hrs by rotarod ataxia test; type: toxicity, organism-based; design: dose 30 mg/kg, route intraperitoneal; settings: in vivo; outline: as §2
[8] = Neurotoxicity against ip dosed mouse by rotarod ataxia test; type: toxicity, organism-based; settings: in vivo
[9] = tested on: Mus musculus; assay: Anticonvulsant in mouse assessed as protection against maximum electric stimulus-induced seizures at 30 mg/kg, ip after 4 hrs; type: functional, organism-based; design: dose 30 mg/kg; outline: as §1
[10] = tested on: Mus musculus; assay: Anticonvulsant activity in mouse assessed as inhibition of thiosemicarbazide-induced clonic seizure at 50 mg/kg, ip administered 30 mins prior to thiosemicarbazide challenge measured after 2.5 hrs; type: functional; settings: route intraperitoneal
Outline: (§3)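 KunMing mice (18–25 g), groups of 10, pretreated i.p. with test agent in polyethylene glycol-400 30 min before thiosemicarbazide 50 mg/kg i.p. Animals kept in individual cages and watched for 2 h 30 min, noting clonic seizures, tonic seizures and lethality.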

[11] = tested on: Mus musculus; assay: Anticonvulsant activity in mouse assessed as reduction of thiosemicarbazide-induced lethality at 50 mg/kg, ip administered 30 mins prior to thiosemicarbazide challenge measured after 2.5 hrs; type: functional; design: scale not given: the % may be the effect or the level left; settings: route intraperitoneal
[12] = tested on: Mus musculus; assay: Anticonvulsant activity in mouse assessed as inhibition of PTZ-induced tonic seizure at 50 mg/kg, ip administered 30 mins prior to PTZ challenge measured after 0.5 hrs; type: functional; settings: route intraperitoneal
Outline: (§4)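 KunMing mice, 18–25 g, groups of 10; test agent in polyethylene glycol-400 given i.p. 30 min before convulsant. PTZ 85 mg/kg s.c., 3-MP 40 mg/kg s.c., isoniazid 250 mg/kg i.p.; doses chosen to induce seizures in at least 97% of animals. Individual cages, 30 min observation; clonic seizures, tonic seizures and lethality recorded.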

[13] = tested on: Mus musculus; assay: Anticonvulsant activity in mouse assessed as inhibition of thiosemicarbazide-induced tonic seizure at 50 mg/kg, ip administered 30 mins prior to thiosemicarbazide challenge measured after 2.5 hrs; type: functional; settings: route intraperitoneal; outline: as §3
[14] = species on record: Mus musculus; assay: Sedative-hypnotic activity in mouse assessed as reduction in righting reflex; type: organism-based; settings: in vivo
Outline: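 Phase-III work in KunMing mice: behaviour observed at intervals up to 24 h after i.p. TD50, 2TD50 and 4TD50 doses. […] Ratio taken as HD50 divided by i.p. MES ED50.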

[15] = tested on: Mus musculus; assay: Anticonvulsant activity in mouse assessed as inhibition of isoniazid-induced clonic seizure at 50 mg/kg, ip administered 30 mins prior to isoniazid challenge measured after 0.5 hrs; type: functional; settings: route intraperitoneal; outline: as §4
[16] = tested on: Mus musculus; assay: Anticonvulsant activity in mouse assessed as reduction of isoniazid-induced lethality at 50 mg/kg, ip administered 30 mins prior to isoniazid challenge measured after 0.5 hrs; type: functional; design: scale not given: the % may be the effect or the level left; settings: route intraperitoneal
[17] = tested on: Mus musculus; assay: Anticonvulsant activity in mouse assessed as inhibition of 3-mercaptopropionic acid-induced clonic seizure at 50 mg/kg, ip administered 30 mins prior to 3-mercaptopropionic acid challenge measured after 0.5 hrs; type: functional; settings: route intraperitoneal; outline: as §4
[18] = tested on: Mus musculus; assay: Anticonvulsant activity in mouse assessed as inhibition of isoniazid-induced tonic seizure at 50 mg/kg, ip administered 30 mins prior to isoniazid challenge measured after 0.5 hrs; type: functional; settings: route intraperitoneal; outline: as §4
[19] = tested on: Mus musculus; assay: Anticonvulsant activity in mouse assessed as reduction of 3-mercaptopropionic acid-induced lethality at 50 mg/kg, ip administered 30 mins prior to 3-mercaptopropionic acid challenge measured after 0.5 hrs; type: functional; design: scale not given: the % may be the effect or the level left; settings: route intraperitoneal
[20] = tested on: Mus musculus; assay: Anticonvulsant activity in mouse assessed as reduction of PTZ-induced lethality at 50 mg/kg, ip administered 30 mins prior to PTZ challenge measured after 0.5 hrs; type: functional; design: scale not given: the % may be the effect or the level left; settings: route intraperitoneal
[21] = tested on: Mus musculus; assay: Anticonvulsant activity in mouse assessed as inhibition of PTZ-induced clonic seizure at 50 mg/kg, ip administered 30 mins prior to PTZ challenge measured after 0.5 hrs; type: functional; settings: route intraperitoneal; outline: as §4
[22] = tested on: Mus musculus; assay: Anticonvulsant activity in mouse assessed as inhibition of 3-mercaptopropionic acid-induced tonic seizure at 50 mg/kg, ip administered 30 mins prior to 3-mercaptopropionic acid challenge measured after 0.5 hrs; type: functional; settings: route intraperitoneal; outline: as §4
[23] = tested on: Mus musculus; assay: Protective index, ratio of TD50 for po dosed mouse to ED50 for maximum electric stimulus-induced seizure in po dosed mouse; type: functional
[24] = species on record: Mus musculus; assay: Ratio of HD50 for hypnotic activity to EC50 for inhibition of maximum electric stimulus-induced seizure in mouse; type: functional
[25] = Neurotoxicity against po dosed mouse by rotarod ataxia test; type: toxicity, organism-based; settings: in vivo
[26] = tested on: Mus musculus; assay: Anticonvulsant in mouse assessed as protection against maximum electric stimulus-induced seizures at 30 mg/kg, ip after 0.5 hrs; type: functional, organism-based; design: dose 30 mg/kg; outline: as §1
[27] = tested on: Mus musculus; assay: Anticonvulsant in po dosed mouse assessed as protection against maximum electric stimulus-induced seizures; type: functional
Outline: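 Oral version of the phase-II protocol in KunMing mice (18–25 g). Groups of 10 dosed p.o. over a range giving at least three points between 10–90% MES protection or rotarod minimal neurotoxicity. Testing at 2 h time to peak effect. ED50 and TD50 with 95% confidence intervals from regression. PI = TD50/ED50.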

Compound: Cc1cccc(Oc2ccc3nncn3n2)c1
- Activity [1]: inactive
- ED50 [2]: > 100 mg/kg
- Activity [3]: Non-toxic
- Activity [4]: Non-toxic

Compound: Fc1ccc(Oc2ccc3nncn3n2)cc1
- Activity [5]: Non-toxic
- PI [6]: 8.3
- Activity [7]: Non-toxic
- ED50 [2]: 38 mg/kg
- TD50 [8]: 317 mg/kg
- Activity [9]: inactive

Compound: NC(=O)N1c2ccccc2C=Cc2ccccc21 [CARBAMAZEPINE]
- inhibition in vivo at 50 mg/kg [10]: 90%
- Activity [11]: 0%
- inhibition in vivo at 50 mg/kg [12]: 0%
- inhibition in vivo at 50 mg/kg [13]: 0%
- HD50 [14]: 172 mg/kg
- inhibition in vivo at 50 mg/kg [15]: 40%
- Activity [16]: 0%
- ED50 [2]: 8.8 mg/kg
- inhibition in vivo at 50 mg/kg [17]: 80%
- inhibition in vivo at 50 mg/kg [18]: 0%
- Activity [19]: 10%
- Activity [20]: 0%
- inhibition in vivo at 50 mg/kg [21]: 100%
- inhibition in vivo at 50 mg/kg [22]: 0%

Compound: CCCCCCOc1ccc2nncn2n1
- Activity [5]: Toxic
- PI [6]: 1.8
- Activity [7]: Non-toxic
- ED50 [2]: 32.9 mg/kg
- TD50 [8]: 60.8 mg/kg
- Activity [9]: inactive

Compound: Clc1cccc(Oc2ccc3nncn3n2)c1
- Activity [5]: Non-toxic
- PI [6]: 5.8
- Activity [7]: Non-toxic
- ED50 [2]: 39.4 mg/kg
- TD50 [8]: 228 mg/kg

Compound: Clc1ccc(Oc2ccc3nncn3n2)cc1
- Activity [5]: Non-toxic
- PI [6]: 10.7
- Activity [7]: Non-toxic
- ED50 [2]: 36.7 mg/kg
- TD50 [8]: 394 mg/kg

Compound: CCCCCCCCCOc1ccc2nncn2n1
- Activity [1]: inactive
- ED50 [2]: > 100 mg/kg
- Activity [3]: Non-toxic
- Activity [4]: Toxic

Compound: COc1ccccc1Oc1ccc2nncn2n1
- Activity [1]: inactive
- ED50 [2]: > 100 mg/kg
- Activity [3]: Non-toxic
- Activity [4]: Non-toxic

Compound: CCCCCCCCCCOc1ccc2nncn2n1
- Activity [1]: inactive
- ED50 [2]: > 100 mg/kg
- Activity [3]: Non-toxic
- Activity [4]: Toxic

Compound: Clc1ccc(Oc2ccc3nncn3n2)c(Cl)c1
- Activity [5]: Non-toxic
- inhibition in vivo at 50 mg/kg [10]: 90%
- Activity [11]: 40%
- inhibition in vivo at 50 mg/kg [12]: 10%
- inhibition in vivo at 50 mg/kg [13]: 0%
- PI [23]: 12
- Ratio [24]: 43.2
- PI [6]: 22
- HD50 [14]: 746.6 mg/kg
- Activity [7]: Non-toxic
- TD50 [25]: 546 mg/kg
- inhibition in vivo at 50 mg/kg [15]: 90%
- Activity [16]: 0%
- Activity [26]: Active
- ED50 [2]: 17.3 mg/kg
- inhibition in vivo at 50 mg/kg [17]: 80%
- inhibition in vivo at 50 mg/kg [18]: 0%
- Activity [19]: 40%
- Activity [20]: 0%
- TD50 [8]: 380 mg/kg
- inhibition in vivo at 50 mg/kg [21]: 100%
- inhibition in vivo at 50 mg/kg [22]: 0%
- ED50 [27]: 45.6 mg/kg
